SMILES strings stand for the structures. pIC50: −log10 of the molar value. Activity calls are given as the source filed them. The calls are words filed in the database; no cut-off is given here. A value given as a limit tells only on which side of the number the result lay.

As a reminder, the pIC50 is the IC50 on a negative log10 scale, so that one unit is a factor of ten. Read a low pIC50 as a high IC50.

For data set [1], the system named is Nucleic Acid. As to the kind of experiment: Binding affinity to salmon testes DNA at drug/DNA ratio of 0.03 by linear dichroism analysis. The class given is nucleic-acid assay. The conditions noted are these: Salmonidae. The essentials:
(§1)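 Flow linear dichroism in 10 mM phosphate buffer pH 7.2. Samples oriented in a rotating cylindrical cuvette (0.14 cm path, 800 rpm) at several drug/DNA ratios.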

The subject of data set [2] is Jurkat. As to the kind of experiment: Cell cycle arrest in UV-A irradiated human Jurkat cells assessed as accumulation at S phase at 5 uM after 24 hrs by propidium iodide based flow cytometry (reference value: 25.3 %). It counts as functional. The essentials:
(§2)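 Exponentially growing Jurkat cells (5×10^5) irradiated with UV-A (365 nm lamp, 2.5 J/cm²) in presence of compound. After 24 h: fixed in ice-cold 70% ethanol, lysed with RNAse A, stained with PI (10 µg/ml), analysed by flow cytometry. Phases calculated on living cells; subG1 is hypodiploid DNA peak.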
(In general: Flow cytometry measures light scatter and fluorescence of single cells or particles in a stream.)

Data set [3] concerns LoVo. As to the kind of experiment: Phototoxicity in 2.5 J/cm'2 UV-A irradiated human LoVo cells after 72 hrs by MTT assay. It counts as functional, cell-based. The conditions noted are these: light or radiation study. The essentials: (§3)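 HL-60 and Jurkat (8×10³/well, RPMI-1640) and MCF-7, LoVo, NCTC-2544 (5×10³/well; DMEM or Ham's F12) preincubated 18 h at 37 °C, 5% CO₂. Compound in DMSO diluted in HBSS pH 7.2, 30 min at 37 °C, then UV-A at 2.5 or 3.75 J/cm². Medium replaced, 72 h incubation, MTT read-out. IC50 as mean ± SEM of three experiments.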

The test system of data set [4] is Jurkat. In words: Cell cycle arrest in UV-A irradiated human Jurkat cells assessed as accumulation at G1 phase at 10 uM after 24 hrs by propidium iodide based flow cytometry (reference value: 64.4 %). The class given is functional. The essentials: as §2
Data set [5] relates to HL-60. In words: Phototoxicity in 3.75 J/cm'2 UV-A irradiated human HL60 cells after 72 hrs by MTT assay. It counts as functional, cell-based. The conditions noted are these: HL-60, light or radiation study. A digest of the protocol:
as §3

In data set [6] the test system is Nucleic Acid. In words: Binding affinity to salmon testes DNA at 10 uM by fluorescence titration. The class given is nucleic-acid assay. The conditions noted are these: Salmonidae. The essentials: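 Fluorimetric titration of compound (10 μM) with increasing stDNA (0 to 100 μM) in 10 mM phosphate buffer pH 7.2; quenching of compound fluorescence monitored.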
Data set [7] deals with MCF7. In words: Phototoxicity in 2.5 J/cm'2 UV-A irradiated human MCF7 cells after 72 hrs by MTT assay. The class given is functional, cell-based. To be noted: MCF7, light or radiation study. The essentials: as §3
Data set [8] has as its system LoVo. As to the kind of experiment: Phototoxicity in 3.75 J/cm'2 UV-A irradiated human LoVo cells after 72 hrs by MTT assay. The class given is functional, cell-based. The conditions noted are these: light or radiation study. A digest of the protocol:
(§4)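 Seeded at 5 × 10³ cells/well with 10% FBS: MCF-7 and NCTC-2544 in DMEM, LoVo in Ham's F12. Pre-incubated 18 h at 37 °C, 5% CO2. Compound (DMSO stock diluted in HBSS pH 7.2) was applied for 30 min at 37 °C, then UV-A irradiation (mainly 365 nm, 4.0 mW/cm²). Medium was restored for 72 h before MTT. IC50 is the mean ± SEM of three experiences.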

Data set [9] has as its system Jurkat. In words: Cell cycle arrest in UV-A irradiated human Jurkat cells assessed as accumulation at G2/M phase at 5 uM after 24 hrs by propidium iodide based flow cytometry (reference value: 10.3 %). It counts as functional. The essentials: as §2
Data set [10] relates to Jurkat. In words: Cell cycle arrest in UV-A irradiated human Jurkat cells assessed as accumulation at Sub G1 phase at 10 uM after 24 hrs by propidium iodide based flow cytometry (reference value: 0.1 %). It counts as functional. A digest of the protocol:
as §2

Data set [11] relates to MCF7. In words: Phototoxicity in 3.75 J/cm'2 UV-A irradiated human MCF7 cells after 72 hrs by MTT assay. It counts as functional, cell-based. The conditions noted are these: MCF7, light or radiation study. A digest of the protocol: as §4
For orientation: Tetrazolium assays rely on reduction of a dye to a coloured formazan, in cell work by metabolically active cells.

Data set [12] concerns Jurkat. As to the kind of experiment: Cell cycle arrest in UV-A irradiated human Jurkat cells assessed as accumulation at G2/M phase at 10 uM after 24 hrs by propidium iodide based flow cytometry (reference value: 10.3 %). The class given is functional. A digest of the protocol: as §2
Data set [13] has as its system Jurkat. As to the kind of experiment: Induction of lipid peroxidation in 3.75 J/cm'2 UV-A irradiated human Jurkat cells assessed as increase in TBARS formation after 24 hrs by thiobarbituric acid assay. The class given is functional, cell-based. A digest of the protocol: (§5)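 Lipid peroxidation measured as MDA–thiobarbituric acid adducts, with BHT added to samples; calibrated to a 1,1,3,3-tetraethoxypropane standard curve; protein by Peterson method.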

The subject of data set [14] is Nucleic Acid. As to the kind of experiment: Binding affinity to salmon testes DNA at drug/DNA ratio of 0.01 by linear dichroism analysis. The class given is nucleic-acid assay. The conditions noted are these: Salmonidae. A digest of the protocol: as §1
A short description of data set [15]: Photodegradation of the compound in DMSO assessed as formation of photoproducts at 20 uM at 1.3 to 15.2 J/cm'2 UV-A irradiation. The class given is physicochemical. A digest of the protocol: (§6)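 Compound solutions at 20 μM in DMSO exposed to increasing UV-A doses (HPW 125 lamps, mainly 365 nm, 4.0 mW cm⁻²). Absorption spectra recorded after each dose; isosbestic points noted.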

The test system of data set [16] is Jurkat. In words: Cell cycle arrest in UV-A irradiated human Jurkat cells assessed as accumulation at S phase at 10 uM after 24 hrs by propidium iodide based flow cytometry (reference value: 25.3 %). It counts as functional. The essentials:
as §2

Data set [17] relates to Jurkat. As to the kind of experiment: Cell cycle arrest in UV-A irradiated human Jurkat cells assessed as accumulation at G1 phase at 5 uM after 24 hrs by propidium iodide based flow cytometry (reference value: 64.4 %). It counts as functional. The essentials: as §2
A short description of data set [18]: Phototoxicity in 3.75 J/cm'2 UV-A irradiated human NCTC-2544 cells after 72 hrs by MTT assay. The class given is functional, cell-based. To be noted: NCTC-2544, light or radiation study. A digest of the protocol:
as §4

Data set [19] relates to Jurkat. As to the kind of experiment: Cell cycle arrest in UV-A irradiated human Jurkat cells assessed as accumulation at Sub G1 phase at 5 uM after 24 hrs by propidium iodide based flow cytometry (reference value: 0.1 %). The class given is functional. A digest of the protocol: as §2
The nature of data set [20]: Phototoxicity in 2.5 J/cm'2 UV-A irradiated human NCTC-2544 cells after 72 hrs by MTT assay. It counts as functional, cell-based. The conditions noted are these: NCTC-2544, light or radiation study. The essentials: as §3
The subject of data set [21] is Jurkat. As to the kind of experiment: Induction of lipid peroxidation in 2.5 J/cm'2 UV-A irradiated human Jurkat cells assessed as increase in TBARS formation after 24 hrs by thiobarbituric acid assay. It counts as functional, cell-based. A digest of the protocol:
as §5

Data set [22] has as its system Nucleic Acid. In words: Binding affinity to salmon testes DNA at drug/DNA ratio of 0.02 by linear dichroism analysis. It counts as nucleic-acid assay. To be noted: Salmonidae. The essentials:
as §1

For data set [23], the system named is HL-60. As to the kind of experiment: Phototoxicity in 2.5 J/cm'2 UV-A irradiated human HL60 cells after 72 hrs by MTT assay. It counts as functional, cell-based. To be noted: HL-60, light or radiation study. A digest of the protocol: as §3
Data set [24] relates to Jurkat. As to the kind of experiment: Phototoxicity in 2.5 J/cm'2 UV-A irradiated human Jurkat cells after 72 hrs by MTT assay. To be noted: light or radiation study. It counts as functional, cell-based. A digest of the protocol:
as §3

In data set [25] the test system is Jurkat. In words: Phototoxicity in 3.75 J/cm'2 UV-A irradiated human Jurkat cells after 72 hrs by MTT assay. The class given is functional, cell-based. The conditions noted are these: light or radiation study. A digest of the protocol: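 Jurkat cells (8 × 10³/well) in RPMI-1640 with 10% FBS, held 18 h at 37 °C, 5% CO2. Compound stock in DMSO was diluted in HBSS pH 7.2 and added for 30 min at 37 °C. Cells were UV-A irradiated (lamp mainly 365 nm, 4.0 mW/cm²), then returned to medium for 72 h. MTT readout. IC50 is the mean ± SEM of three experiences.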

Data set [26] can be described thus: Photodegradation of the compound in DMSO assessed as formation of photoproducts at 20 uM at 1.3 to 14.3 J/cm'2 UV-A irradiation. It counts as physicochemical. The essentials: as §6
The subject of data set [27] is Jurkat. In words: Induction of apoptosis in UV-A irradiated human Jurkat cells assessed as increase in number of damaged lysosomes at 5 to 10 uM by acridine orange-based flow cytometry. The class given is functional, cell-based. The essentials: (§7)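 Lysosomal stability in Jurkat cells 6, 12 and 24 h after UV-A (2.5 J/cm²) with compound. Cells resuspended in RPMI-1640 with 1 µM acridine orange; flow cytometry, excitation 488 nm, emission in FL3. Mean ± SEM of three experiments.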

Data set [28] deals with Jurkat. As to the kind of experiment: Induction of apoptosis in UV-A irradiated human Jurkat cells assessed as increase in number of damaged lysosomes after 6 to 24 hrs by acridine orange- based flow cytometry. The class given is functional, cell-based. A digest of the protocol: as §7
Data set [29] deals with Jurkat. In words: Induction of apoptosis in UV-A irradiated human Jurkat cells assessed as loss of mitochondrial membrane potential after 6 hrs by cytofluorimetric analysis. The class given is functional, cell-based. The essentials: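 Jurkat cells 6, 12 and 24 h after UV-A (2.5 J/cm²) with compound, resuspended in HBSS with JC-1 (1 μg/ml). Green (FL1) and orange (FL2) fluorescence collected by flow cytometry, ≥10000 events; cells with monomeric JC-1 counted as collapsed potential. Mean ± SEM of three experiments.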

On to `COc1nc2c(cc1S(=O)(=O)c1ccccc1)CCc1cn(C)cc1-2`, for which the result in the data set on Nucleic Acid [1], with Nucleic Acid [6], in the data set with Nucleic Acid [14] and in the data set on Nucleic Acid [22] was inactive. Further, the Activity was 45.4% with Jurkat [2]; 40.1% in the data set with Jurkat [4]; 5% with Jurkat [9]; 15.9% with Jurkat [10]; 9.5% in the data set on Jurkat [12]; “Dose-dependent effect” with Jurkat [13]. The Activity with Jurkat [16] is 50.4%; in the data set with Jurkat [17], 49.6%; in the data set on Jurkat [19] it was 4%; in the data set with Jurkat [21], “Dose-dependent effect”. Besides, the pIC50 with LoVo [3] is 5.72; in the data set with HL-60 [5], 6.05; in the data set on MCF7 [7], 5.60; with LoVo [8], 6.05; in the data set with MCF7 [11], 5.70; in data set [18], 5.96. Also, the pIC50 is 5.31 in data set [20], 5.80 with HL-60 [23], 6.00 with Jurkat [24] and 6.70 with Jurkat [25]. In addition, the Stability result in [15] is on record as “Unstable”.

Consider `Cc1c2c(cn1Cc1ccccc1)CCc1cc(S(=O)(=O)c3ccccc3)c(=O)[nH]c1-2`, for which the Stability result in data set [26] is “Unstable”. Also, the pIC50 in the data set on LoVo [3] was < 4.70; with HL-60 [5] it was 5.60; in the data set on MCF7 [7], < 4.70; in the data set with LoVo [8], < 4.70; in the data set with MCF7 [11], 5.11; in data set [18], 4.84. The pIC50 in [20] is < 4.70; in the data set with HL-60 [23], 5.40; with Jurkat [24], 4.89; in the data set with Jurkat [25], 5.52.

In the case of `CCOC(=O)c1c2c(c(C)n1Cc1ccccc1)-c1[nH]c(=O)c(S(=O)(=O)c3ccccc3)cc1CC2`, the result with Nucleic Acid [1], in the data set on Nucleic Acid [6], in the data set on Nucleic Acid [14] and with Nucleic Acid [22] was inactive. Further, the Activity in the data set on Jurkat [2] was 41.8%; with Jurkat [4], 44.8%; in the data set with Jurkat [9], 4.4%; with Jurkat [10], 12.5%; in the data set on Jurkat [12] it was 0.8%; with Jurkat [13], “Dose-dependent effect”. Further, the Activity in the data set on Jurkat [16] is 54.4%; with Jurkat [17], 53.8%; with Jurkat [19], 3.8%; in the data set with Jurkat [21], “Dose-dependent effect”. The outcome in the data set with Jurkat [27], in the data set on Jurkat [28] and in the data set with Jurkat [29] was Active. The pIC50 in the data set on LoVo [3] was 5.40; in the data set on HL-60 [5], 6.10; in the data set with MCF7 [7] it was 5.48; in the data set with LoVo [8], 5.64; with MCF7 [11], 5.85; in [18] it was 5.60. Further, the negative logarithm of the IC50 (pIC50) was 5.40 in [20], 5.92 with HL-60 [23], 5.54 in the data set with Jurkat [24] and 5.72 in the data set with Jurkat [25].
